ChEMBL document CHEMBL1141158, “New 5-hydroxytryptamine(1A) receptor ligands containing a norbornene nucleus: synthesis and in vitro pharmacological evaluation” (J Med Chem, 2005)

What was measured:
[1] = molecular target: T1, 5-hydroxytryptamine receptor 2C (Rattus norvegicus, UniProt P08909); assay: Inhibition of 1 nM [3H]mesulergine binding to Serotonin 5-HT2C receptor from rat brain cortex
T1 sequence (P08909 whole entry): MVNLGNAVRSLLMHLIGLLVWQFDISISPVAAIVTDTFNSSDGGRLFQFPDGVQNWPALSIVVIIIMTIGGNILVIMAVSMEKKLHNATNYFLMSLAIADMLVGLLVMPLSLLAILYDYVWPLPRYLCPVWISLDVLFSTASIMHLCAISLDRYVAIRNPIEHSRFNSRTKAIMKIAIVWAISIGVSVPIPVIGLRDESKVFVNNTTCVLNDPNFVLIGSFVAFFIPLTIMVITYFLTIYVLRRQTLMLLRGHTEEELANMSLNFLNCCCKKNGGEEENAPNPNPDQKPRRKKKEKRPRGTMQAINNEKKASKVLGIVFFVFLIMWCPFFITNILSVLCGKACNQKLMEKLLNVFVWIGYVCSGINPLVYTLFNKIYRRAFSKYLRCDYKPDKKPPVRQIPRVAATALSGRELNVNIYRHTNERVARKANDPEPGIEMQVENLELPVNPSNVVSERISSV

[2] = molecular target: T2, 5-hydroxytryptamine receptor 1A (Rattus norvegicus, UniProt P19327); assay: Inhibition of [3H]8-OH-DPAT binding to Serotonin 5-HT1A receptor from rat brain cortex
T2 sequence (P19327 whole entry): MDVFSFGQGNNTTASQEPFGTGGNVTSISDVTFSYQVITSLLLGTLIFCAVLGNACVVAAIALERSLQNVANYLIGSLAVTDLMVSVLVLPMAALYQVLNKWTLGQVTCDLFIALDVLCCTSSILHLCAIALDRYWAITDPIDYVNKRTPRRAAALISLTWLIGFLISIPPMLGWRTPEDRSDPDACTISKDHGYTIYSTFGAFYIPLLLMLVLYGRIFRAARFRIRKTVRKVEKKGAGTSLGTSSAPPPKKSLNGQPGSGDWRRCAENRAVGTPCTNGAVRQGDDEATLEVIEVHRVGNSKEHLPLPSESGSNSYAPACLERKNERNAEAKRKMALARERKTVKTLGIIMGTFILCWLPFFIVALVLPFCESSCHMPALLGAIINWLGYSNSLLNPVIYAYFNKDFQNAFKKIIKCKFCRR

[3] = molecular target: 5-hydroxytryptamine receptor 2A (Rattus norvegicus, UniProt P14842); assay: Inhibition of 0.4 nM [3H]ketanserin binding to Serotonin 5-HT2A receptor from rat brain cortex
Chain of 5-hydroxytryptamine receptor 2A (P14842 whole entry): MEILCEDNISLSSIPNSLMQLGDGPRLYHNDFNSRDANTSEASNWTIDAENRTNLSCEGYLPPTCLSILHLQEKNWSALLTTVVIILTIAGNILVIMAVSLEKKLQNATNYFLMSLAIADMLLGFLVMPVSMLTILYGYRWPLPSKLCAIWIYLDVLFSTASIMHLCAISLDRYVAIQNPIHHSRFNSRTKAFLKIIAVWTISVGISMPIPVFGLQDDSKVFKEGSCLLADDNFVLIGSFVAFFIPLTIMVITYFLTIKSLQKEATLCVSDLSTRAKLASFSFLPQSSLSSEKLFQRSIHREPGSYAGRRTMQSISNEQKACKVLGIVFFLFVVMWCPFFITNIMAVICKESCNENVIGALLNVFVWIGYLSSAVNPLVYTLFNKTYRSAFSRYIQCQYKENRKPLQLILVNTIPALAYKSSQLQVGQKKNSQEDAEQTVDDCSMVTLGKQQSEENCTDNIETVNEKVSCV

[4] = molecular target: T3, Adrenergic receptor alpha-1 (Rattus norvegicus, UniProt P15823+P23944+P43140); assay: Inhibition of [3H]prazosin bindign to Adrenergic alpha 1 receptor from rat brain cortex
T3 sequence (P15823 whole entry): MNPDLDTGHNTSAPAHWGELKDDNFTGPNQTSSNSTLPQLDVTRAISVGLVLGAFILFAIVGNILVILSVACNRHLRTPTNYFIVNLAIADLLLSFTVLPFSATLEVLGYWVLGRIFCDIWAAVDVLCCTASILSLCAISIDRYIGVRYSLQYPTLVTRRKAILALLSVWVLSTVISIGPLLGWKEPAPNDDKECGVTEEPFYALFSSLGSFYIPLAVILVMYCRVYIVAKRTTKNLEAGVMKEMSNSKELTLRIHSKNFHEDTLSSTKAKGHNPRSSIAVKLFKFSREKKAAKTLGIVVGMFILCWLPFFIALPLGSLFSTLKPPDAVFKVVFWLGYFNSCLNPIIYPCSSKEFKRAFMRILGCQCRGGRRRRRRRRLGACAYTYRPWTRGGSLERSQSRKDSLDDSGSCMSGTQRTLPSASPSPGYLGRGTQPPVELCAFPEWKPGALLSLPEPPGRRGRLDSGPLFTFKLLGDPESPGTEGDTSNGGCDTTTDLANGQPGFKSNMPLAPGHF
T3 sequence (P23944 whole entry): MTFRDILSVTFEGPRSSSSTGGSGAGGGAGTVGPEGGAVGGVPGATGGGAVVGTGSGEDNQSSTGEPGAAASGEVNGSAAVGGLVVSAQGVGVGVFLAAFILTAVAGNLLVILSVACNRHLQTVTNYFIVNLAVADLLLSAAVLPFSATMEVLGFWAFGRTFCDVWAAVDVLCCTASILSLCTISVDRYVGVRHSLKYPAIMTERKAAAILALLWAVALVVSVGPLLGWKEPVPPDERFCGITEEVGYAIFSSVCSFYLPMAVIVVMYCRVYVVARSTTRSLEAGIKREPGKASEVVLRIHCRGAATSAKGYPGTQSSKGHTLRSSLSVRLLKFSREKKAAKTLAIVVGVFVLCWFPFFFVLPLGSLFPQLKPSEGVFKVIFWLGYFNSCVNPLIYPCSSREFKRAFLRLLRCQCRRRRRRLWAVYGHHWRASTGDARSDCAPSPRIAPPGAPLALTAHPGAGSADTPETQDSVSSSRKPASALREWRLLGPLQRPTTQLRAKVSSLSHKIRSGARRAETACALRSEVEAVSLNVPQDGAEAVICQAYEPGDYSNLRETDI
T3 sequence (P43140 whole entry): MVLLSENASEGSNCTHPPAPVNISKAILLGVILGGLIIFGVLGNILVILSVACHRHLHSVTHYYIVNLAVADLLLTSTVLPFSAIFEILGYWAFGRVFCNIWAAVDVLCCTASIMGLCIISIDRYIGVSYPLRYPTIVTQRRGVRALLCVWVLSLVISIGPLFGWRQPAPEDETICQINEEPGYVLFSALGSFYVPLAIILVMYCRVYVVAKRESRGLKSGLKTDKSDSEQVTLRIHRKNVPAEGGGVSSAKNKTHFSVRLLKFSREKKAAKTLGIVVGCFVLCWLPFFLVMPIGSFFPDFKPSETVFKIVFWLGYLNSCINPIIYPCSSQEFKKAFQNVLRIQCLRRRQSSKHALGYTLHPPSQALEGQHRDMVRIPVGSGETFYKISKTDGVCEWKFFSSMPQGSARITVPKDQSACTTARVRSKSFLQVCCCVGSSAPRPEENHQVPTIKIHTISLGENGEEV
Procedure, shortened: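 Cortical membranes in 50 mM Tris-HCl pH 7.4, 10 mg fresh tissue per tube, with [3H]prazosin 0.4 nM final; 30 min at 25 °C, then vacuum filtration on GF/B and scintillation counting. 10 μM phentolamine defined nonspecific binding. Six test concentrations in triplicate; IC50 from competition curves, Ki by Cheng–Prusoff using Scatchard KD.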

D(2) dopamine receptor = D(2) dopamine receptor (Rattus norvegicus, UniProt P61169); assay: Inhibition of [3H]spiperone binding to Dopamine D2 receptor from rat striatum
Chain of D(2) dopamine receptor (P61169 whole entry): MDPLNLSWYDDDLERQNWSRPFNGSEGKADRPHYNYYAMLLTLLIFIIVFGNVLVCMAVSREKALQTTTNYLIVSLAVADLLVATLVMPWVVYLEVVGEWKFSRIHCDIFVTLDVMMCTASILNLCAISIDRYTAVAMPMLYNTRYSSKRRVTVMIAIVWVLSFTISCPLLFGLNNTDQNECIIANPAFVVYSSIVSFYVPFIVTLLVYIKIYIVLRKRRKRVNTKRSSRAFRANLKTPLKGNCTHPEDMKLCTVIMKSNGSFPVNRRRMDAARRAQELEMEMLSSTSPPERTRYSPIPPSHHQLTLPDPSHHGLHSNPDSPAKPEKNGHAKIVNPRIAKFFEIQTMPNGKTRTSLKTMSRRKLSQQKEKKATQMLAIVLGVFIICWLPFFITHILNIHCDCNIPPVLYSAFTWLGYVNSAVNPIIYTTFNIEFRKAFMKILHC
Procedure, shortened: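 Rat striatal membranes washed twice at 50 000g, resuspended in Tris-HCl pH 7.1 with NaCl, KCl, CaCl2, MgCl2, ascorbic acid, 10 μM pargyline; 3 mg fresh tissue per tube. [3H]spiperone 0.4 nM final, 15 min at 37 °C, GF/B filtration, scintillation counting. Nonspecific defined with 1 μM (+)-butaclamol. Six concentrations, triplicate; Ki via Cheng–Prusoff.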

D(1A) dopamine receptor = D(1A) dopamine receptor (Rattus norvegicus, UniProt P18901); assay: Inhibition of [3H]SCH-23,390 binding to Dopamine D1 receptor from rat striatum
Chain of D(1A) dopamine receptor (P18901 whole entry): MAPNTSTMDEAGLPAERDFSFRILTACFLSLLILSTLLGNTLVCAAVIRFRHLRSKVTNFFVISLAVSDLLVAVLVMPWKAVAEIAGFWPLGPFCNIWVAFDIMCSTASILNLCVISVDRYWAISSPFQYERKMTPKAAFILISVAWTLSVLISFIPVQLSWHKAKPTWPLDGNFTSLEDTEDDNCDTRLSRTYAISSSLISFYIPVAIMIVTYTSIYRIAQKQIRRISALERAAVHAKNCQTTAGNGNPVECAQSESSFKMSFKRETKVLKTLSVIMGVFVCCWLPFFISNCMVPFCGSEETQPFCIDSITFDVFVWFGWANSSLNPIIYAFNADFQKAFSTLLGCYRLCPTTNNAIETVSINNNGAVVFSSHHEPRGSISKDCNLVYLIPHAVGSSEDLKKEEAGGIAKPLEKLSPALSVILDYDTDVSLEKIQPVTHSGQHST
Procedure, shortened: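 Rat striatal membranes washed twice by 50 000g spins, resuspended in Tris-HCl pH 7.1 with NaCl, KCl, CaCl2, MgCl2, ascorbic acid, 10 μM pargyline; 3 mg fresh tissue per tube. [3H]SCH-23390 at 0.4 nM final, 15 min at 37 °C, GF/B filtration, scintillation counting. Nonspecific with 0.1 μM piflutixol. Six concentrations in triplicate; IC50 converted to Ki by Cheng–Prusoff.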

[5] = molecular target: T4, Adrenergic receptor alpha-2 (Rattus norvegicus, UniProt P22086+P19328+P22909); assay: Inhibition of [3H]yohimbine binding to Adrenergic alpha 2 receptor from rat brain cortex
T4 sequence (P22086 whole entry): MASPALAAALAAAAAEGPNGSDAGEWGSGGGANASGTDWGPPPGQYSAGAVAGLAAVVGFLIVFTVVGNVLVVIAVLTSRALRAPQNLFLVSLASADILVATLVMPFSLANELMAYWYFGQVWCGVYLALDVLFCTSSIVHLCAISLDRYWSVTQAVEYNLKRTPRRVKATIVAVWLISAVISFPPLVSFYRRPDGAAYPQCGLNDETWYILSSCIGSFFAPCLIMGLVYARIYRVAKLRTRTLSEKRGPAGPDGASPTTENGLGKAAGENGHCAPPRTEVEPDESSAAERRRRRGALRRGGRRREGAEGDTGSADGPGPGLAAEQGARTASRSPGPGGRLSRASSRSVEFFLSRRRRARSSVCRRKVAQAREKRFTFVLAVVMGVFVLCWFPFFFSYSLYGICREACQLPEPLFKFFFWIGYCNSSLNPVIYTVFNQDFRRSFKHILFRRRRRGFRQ
T4 sequence (P19328 whole entry): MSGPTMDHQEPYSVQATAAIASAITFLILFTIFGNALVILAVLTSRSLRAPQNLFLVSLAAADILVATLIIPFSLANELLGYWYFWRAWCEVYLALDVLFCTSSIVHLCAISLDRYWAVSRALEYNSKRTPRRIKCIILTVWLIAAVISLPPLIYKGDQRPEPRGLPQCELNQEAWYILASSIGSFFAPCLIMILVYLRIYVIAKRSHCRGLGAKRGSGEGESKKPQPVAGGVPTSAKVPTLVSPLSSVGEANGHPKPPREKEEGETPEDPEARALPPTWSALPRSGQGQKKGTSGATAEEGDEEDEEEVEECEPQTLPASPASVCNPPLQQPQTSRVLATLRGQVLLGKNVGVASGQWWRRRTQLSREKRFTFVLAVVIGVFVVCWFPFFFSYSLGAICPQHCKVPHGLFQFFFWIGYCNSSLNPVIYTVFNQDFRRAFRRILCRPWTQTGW
T4 sequence (P22909 whole entry): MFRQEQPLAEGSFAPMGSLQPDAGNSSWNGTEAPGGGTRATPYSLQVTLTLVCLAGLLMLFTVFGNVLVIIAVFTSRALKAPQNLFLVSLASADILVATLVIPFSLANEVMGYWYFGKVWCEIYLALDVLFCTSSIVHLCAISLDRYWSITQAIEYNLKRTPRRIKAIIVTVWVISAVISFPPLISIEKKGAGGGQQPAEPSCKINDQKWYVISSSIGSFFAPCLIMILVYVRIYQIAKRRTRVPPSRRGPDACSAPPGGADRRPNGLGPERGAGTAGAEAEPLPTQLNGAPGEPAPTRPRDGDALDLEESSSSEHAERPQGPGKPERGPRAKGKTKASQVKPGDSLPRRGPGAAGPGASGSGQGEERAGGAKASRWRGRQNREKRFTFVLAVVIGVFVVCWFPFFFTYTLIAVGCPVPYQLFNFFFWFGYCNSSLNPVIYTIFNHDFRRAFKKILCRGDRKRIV
Procedure, shortened: (§1)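 Brain cortex homogenized in 5 mM Tris-HCl/5 mM EDTA, washed three times at 50 000g, resuspended in 50 mM Tris-HCl/0.5 mM EDTA pH 7.5; 10 mg fresh tissue per tube. [3H]yohimbine 1 nM final, 30 min at 25 °C, GF/B filtration, scintillation counting. Six concentrations in triplicate; IC50 converted to Ki (Cheng–Prusoff).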

[6] = molecular target: T4, Adrenergic receptor alpha-2; assay: Inhibition of [3H]yohimbine binding to Adrenergic receptor alpha 2 receptor from rat brain cortex; procedure, shortened: as §1

SMILES	Ki [1] [nM]	Ki [2] [nM]	Ki [3] [nM]	Ki [4] [nM]	Ki (D(2) dopamine receptor; read-out: Ki) [nM]	Ki (D(1A) dopamine receptor; read-out: Ki) [nM]	Ki [5] [nM]	Ki [6] [nM]	Ki (D(2) dopamine receptor)	Ki (D(1A) dopamine receptor)
O=C1C2C3C=CC(C3)C2C(=O)N1OCCCN1CCN(c2ccccn2)CC1 (stereo not drawn)	> 10000	30.3	> 10000	–	–	–	–	–	–	–
O=C1C2C3C=CC(C3)C2C(=O)N1OCCN1CCN(c2ccccc2Cl)CC1 (stereo not drawn)	> 10000	–	> 10000	747	> 10000	> 10000	691	–	–	–
COc1ccccc1N1CCN(CCCON2C(=O)C3C4C=CC(C4)C3C2=O)CC1 (stereo not drawn)	> 10000	0.021	> 10000	75.3	> 10000	> 10000	–	3650	–	–
COc1ccccc1N1CCN(CCON2C(=O)C3C4C=CC(C4)C3C2=O)CC1 (stereo not drawn)	> 10000	45	> 10000	–	–	–	–	–	–	–
O=C1C2C3C=CC(C3)C2C(=O)N1OCCN1CCN(c2ncccn2)CC1 (stereo not drawn)	–	384	> 10000	–	–	–	–	–	–	–
O=C1C2C3C=CC(C3)C2C(=O)N1OCCN1CCN(c2cccc(C(F)(F)F)c2)CC1 (stereo not drawn)	> 10000	2.14	4010	> 10000	> 10000	> 10000	–	> 10000	–	–
O=C1C2C3C=CC(C3)C2C(=O)N1OCCN1CCN(c2ccccn2)CC1 (stereo not drawn)	> 10000	382	3510	–	–	–	–	–	–	–
O=C1C2C3C=CC(C3)C2C(=O)N1OCCCN1CCN(c2ccccc2Cl)CC1 (stereo not drawn)	423	4.13	3900	128	–	–	–	3140	Not Active	Not Active

Compounds with a lower Ki [3], results first:

Ki [1] [nM]	Ki [2] [nM]	Ki [3] [nM]	Ki [4] [nM]	Ki (D(2) dopamine receptor; read-out: Ki) [nM]	Ki (D(1A) dopamine receptor; read-out: Ki) [nM]	Ki [5] [nM]	Ki [6] [nM]	Ki (D(2) dopamine receptor)	Ki (D(1A) dopamine receptor)	SMILES
> 10000	27.1	2700	–	–	–	–	–	–	–	O=C1C2C3C=CC(C3)C2C(=O)N1OCCN1CCN(c2cccc(Cl)c2)CC1 (stereo not drawn)
> 10000	5.13	2680	358	670	4510	–	4680	–	–	O=C1C2C3C=CC(C3)C2C(=O)N1OCCCN1CCN(c2cccc(C(F)(F)F)c2)CC1 (stereo not drawn)
733	3.36	547	141	–	> 10000	–	1710	Not Active	–	O=C1C2C3C=CC(C3)C2C(=O)N1OCCCN1CCN(c2cccc(Cl)c2)CC1 (stereo not drawn)
> 10000	49.5	118	–	–	–	–	–	–	–	O=C1C2C3C=CC(C3)C2C(=O)N1OCCCN1CCN(c2ncccn2)CC1 (stereo not drawn)
